Assay outcomes: PubChem, several laboratories
In the library only some 10% were active in any assay of this set; here they are far more common.
L major viab: Leishmania major promastigote growth inhibition, primary screen. Leishmania major promastigotes, resazurin fluorescence viability. inhibition, % at 10 µM. actives 9% (n = 200,000); in the data active means inhibition above about 50%;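 further: promastigotes grown with compound for 44 hours at 28 °C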
PMI act: activators of human PMI, primary screen, biochemical, fluorescence intensity, near-Km mannose 6-phosphate | AID 1214, 2008 | activation factor at 20 µM | purified human PMI, coupled resazurin fluorescence, 20 min; hits give high values; 1 = vehicle control, 0 substrate-free wells | Mannose-6-phosphate isomerase (Homo sapiens), P34949 | actives 0.005% (n = 190,000);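 active means activation factor of 2 or more at 20 µM, relative to plate controls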
Target sequence (P34949 whole entry, looked up): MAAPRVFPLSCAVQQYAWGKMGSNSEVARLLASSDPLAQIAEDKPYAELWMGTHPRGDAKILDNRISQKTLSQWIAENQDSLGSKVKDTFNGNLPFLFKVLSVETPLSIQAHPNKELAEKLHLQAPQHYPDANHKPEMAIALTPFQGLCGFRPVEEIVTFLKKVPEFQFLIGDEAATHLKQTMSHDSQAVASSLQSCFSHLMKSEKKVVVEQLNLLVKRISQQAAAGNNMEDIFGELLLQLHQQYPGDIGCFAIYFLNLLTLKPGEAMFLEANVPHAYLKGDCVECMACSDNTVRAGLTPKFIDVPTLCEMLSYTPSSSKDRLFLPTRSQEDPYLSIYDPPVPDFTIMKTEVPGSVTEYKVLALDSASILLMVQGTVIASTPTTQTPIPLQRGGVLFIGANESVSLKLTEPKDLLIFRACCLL
WT yeast gro inh: growth inhibition of WT strain, primary screen, mitochondrial fusion inhibitor project, WT and mutant strains, chemical genetic; mitochondrial fusion phenotypic screen; inhibition, % at 10 µM; actives 2.1% (n = 190,000); in the data active means inhibition above about 58%; tested in S. cerevisiae
Diaphorase act: compounds boosting diaphorase resazurin reduction – biochemical, uHTS, resorufin fluorescence, counter-screen for diaphorase-coupled primary assays, primary screen; Diaphorase/resazurin coupled assay, 16 min; hits give high values; 1 = vehicle wells, 0 = NADH-free wells; activation factor at 20 µM; actives 0.005% (n = 190,000);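 active means diaphorase activity raised at least twofold by the compound at 20 µM; inactive means activation factor below 2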
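Material: purified diaphorase enzyme from Clostridium kluyveri / Medium: HEPES pH 7.4 buffer with MgCl2 and Tween 20 / Schedule: enzyme reaction of 16 min at room temperature / Measured by: resorufin fluorescence, excitation 544 nm, emission 590 nm / Evaluation: rise in resorufin formation, marking diaphorase activation or chemical reduction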
PMI act satM6P: human PMI activators, high substrate, primary screen, biochemical, fluorescence intensity, near-saturating mannose 6-phosphate. Mannose-6-phosphate isomerase (Homo sapiens), P34949. coupled PMI enzyme assay, resazurin fluorescence, 20 min; hits give high values; 1 = untreated enzyme, 0 = substrate-free blank. activation factor at 20 µM. actives 0.34% (n = 190,000). AID 1216, 2008;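 active means activation factor of 2 or more at 20 µM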
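Material: human phosphomannose isomerase with PGI, G6PDH, diaphorase coupling enzymes / Reagent: Man-6-P substrate 1.0 mM / Dosing: single compound dose of 20 µM, 1% DMSO final / Incubation: enzyme reaction with compound 20 min at room temperature / Signal: resorufin fluorescence (Ex 544/Em 590 nm) from resazurin via diaphorase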
Starred values were filed as active, the others as inactive; . = no result given.

SMILES	L major viab	PMI act	WT yeast gro inh	Diaphorase act	PMI act satM6P
CCN(CC)S(=O)(=O)c1cc(C(=O)Nc2ccccc2[N+](=O)[O-])ccc1Cl	78*	0.9	-2	0.9	1
OCCNCc1ccc(OCc2ccc(Cl)cc2Cl)cc1	100*	1.3	75*	1	1.3
CCOc1ccc(-c2nc(C#N)c(NCc3ccco3)o2)cc1	-11	0.9	-4	0.7	0.9
CC1=CC(C)(C)N(C(=O)CN2C(=O)CCC2=O)c2ccc(C)cc21	-2	1.1	9	1.1	1.1
CN(Cc1ccccc1)c1nc2c(c(=O)[nH]c(=O)n2C)n1CCOc1ccccc1	55*	0.9	7	0.8	0.9
Cc1ccc(C)c(NC(=O)c2ccccc2C(=O)c2ccccc2)c1	18	1	63*	0.9	0.9
C=CCN(CC=C)c1cnn(-c2nc3ccccc3[nH]2)c(=O)c1Cl	65*	1.2	12	0.9	1.3
Cc1cc(C)cc(NC(=O)CSc2nc3c(oc4ccccc43)c(=O)n2-c2ccccc2)c1	61*	0.9	-5	0.8	1
CC1CN(C(=O)/C=C/c2cccc([N+](=O)[O-])c2)CC(C)O1 (centres undefined)	-5	.	.	.	.
CCCC(C)NC(=O)COc1ccc(Sc2ccc(OCC(=O)NC(C)CCC)cc2)cc1 (centres undefined)	1	0.9	4	1	1.1
NC(=O)CSc1nc2ccc([N+](=O)[O-])cc2[nH]1	1	1.1	-5	1	1.1
CC1CCc2c(nc3sc4c(c3c2N)CCCC4)C1 (centres undefined)	97*	0.7	31	0.9	0.9
O=c1oc2cc(Oc3c([N+](=O)[O-])cc(C(F)(F)F)cc3[N+](=O)[O-])ccc2c2c1CCCC2	13	0.9	62*	0.8	0.9
O=C(COC(=O)c1ccc[n+]([O-])c1)Nc1c(Br)cc([N+](=O)[O-])cc1Br	61*	1.1	19	0.9	1.1
CCC1CCCCN1CCNC(=O)C1CCN(S(=O)(=O)c2c(C)noc2C)CC1 (centres undefined)	77*	0.9	2	0.9	1
Cc1cccc(NC(=O)CN2CCC(NC(=O)C3CCCCC3)CC2)c1C	-5	0.9	-1	0.9	1
O=C(c1cc([N+](=O)[O-])cc([N+](=O)[O-])c1)N(Cc1nnc(-c2ccccc2Cl)o1)C1CC1	82*	1	33	1	1
O=C(Nc1cc(C(F)(F)F)ccc1Cl)C(NCc1ccccc1)c1ccccc1 (centres undefined)	92*	0.9	31	0.8	0.9
CCOCCc1c(O)nc(SCCOc2ccc(C)c(C)c2)[nH]c1=O	-6	0.9	-7	0.8	1
c1ccc(-c2nc3ccccc3c3nc4ccccc4n23)cc1	-4	1	23	0.9	1
Clc1ccccc1Cc1noc(CN2CCCCC2c2ccccn2)n1 (centres undefined)	-6	1	22	1	1.1
Cc1ccc(-c2cc(=O)c3cc(Cl)ccc3[nH]2)cc1	-3	1	2	1	1.1
COc1ccc(/C=C/CN2CCCC(CO)(Cc3cccc(Cl)c3)C2)cc1 (centres undefined)	97*	0.8	42	0.9	0.9
CSc1ccc(Cl)c(C(=O)Nc2ccc(OCC(N)=O)cc2)c1	-3	1	0	0.9	1
Cc1oc(-c2ccc(-c3ccccc3)cc2)nc1CN1CCN(CC(=O)N(C)C)CC1	-7	0.9	1	0.9	0.9
SMILES	L major viab	PMI act	WT yeast gro inh	Diaphorase act	PMI act satM6P
COC(=O)c1ccc(Oc2c(C)oc3c(CN4CCN(C)CC4)c(O)ccc3c2=O)cc1	100*	1	-3	1	1
Cc1ccccc1NC(=S)N/N=C/C(C)c1ccccc1 (centres undefined)	97*	1.2	5	0.8	1.1
COc1ccc(-c2nnc(SCc3csc(N)n3)n2C)cc1	-10	1	-5	0.9	0.9
c1cc(N2CCCC2)ccc1C(c1nnnn1C1CCCCC1)N1CCOCC1 (centres undefined)	88*	0.9	-8	0.9	0.8
Cc1c(NC(=O)C(C)OC(=O)c2cccs2)c(=O)n(-c2ccccc2)n1C (centres undefined)	-4	1.1	5	0.9	1
Oc1ccccc1N1CCN(CC(O)COCc2ccccc2Cl)CC1 (centres undefined)	85*	1	-1	0.8	0.9
CC1CCN(CC(=O)n2c3c(c4ccccc42)CCCC3)CC1	5	0.9	14	0.9	1
CN=c1scc(-c2ccc(F)cc2)n1/N=C/c1ccc(O)c(O)c1	100*	0.5	-14	0.5	0.8
O=C(C(Cc1ccccc1)NS(=O)(=O)c1cccc2cccnc12)N1CCc2ccccc21 (centres undefined)	94*	1	3	0.9	0.9
CCOC(=O)c1c(NC(=O)CSc2nnc(N)s2)sc(C)c1-c1ccc(C)cc1	5	0.9	78*	0.8	0.9
Cc1ccc(NC(=O)COC(=O)C2CC(=O)N(Cc3ccccc3)C2)cc1S(=O)(=O)N(C)C (centres undefined)	-3	1.2	-14	0.9	1.2
Cn1c(=O)c(=O)n(C)c2cc(S(=O)(=O)N3CCN(c4ccc(F)cc4)CC3)ccc21	-4	0.9	13	0.9	0.9
CC1=NN(c2ccc(C)cc2C)C(=O)C1C(c1cccc(O)c1)C1C(=O)N(c2ccc(C)cc2C)N=C1C (centres undefined)	56*	0.9	-17	0.8	0.7
COc1ccc([N+](=O)[O-])cc1N(CC(=O)NCC1CCCO1)S(C)(=O)=O (centres undefined)	58*	0.9	1	0.9	0.9
COc1ccc(NS(=O)(=O)c2cc(NC(=O)/C=C/c3ccccc3OC)ccc2N2CCCCC2)cc1	40	0.9	0	0.8	0.9
CC(C)N1C(=O)C(Cc2nc3ccccc3c(=O)n2-c2ccccc2)c2ccccc21 (centres undefined)	21	1	-16	1	1
CCN1CCN(Cc2c(O)ccc3c2O/C(=C\C=C\c2ccccc2)C3=O)CC1	96*	1.2	17	0.9	0.9
COC(=O)c1ccc(-c2sc3nc(N4CCOCC4)c4c(c3c2N)CCCC4)o1	5	0.8	62*	0.7	0.8
CN(C)c1ccc(/C=C(\C#N)C(=O)Nc2nc3c(s2)CCN(Cc2ccccc2)C3)cc1	6	1.1	20	0.8	1
COc1ccc(/C=C/C(=O)NC(=S)Nc2ccc(C(=O)O)cc2)cc1	69*	1	-1	0.8	1
CC(=O)OCC1OC(OC(C)=O)C(NC(=O)c2cccnc2)C(OC(C)=O)C1OC(C)=O (centres undefined)	46	1.1	-6	0.9	1.1
COc1cc(C(=O)Nc2cc(-c3cn4cccnc4n3)ccc2C)cc(OC)c1OC	13	1	-14	1	0.9
